This note sets out measurements from ChEMBL document CHEMBL3112507 (Bioorg Med Chem, 2014).

Active and inactive are the calls of the source. No cut-off for these calls is given here.

Data set [1] has as its target T1, Polyunsaturated fatty acid 5-lipoxygenase (Homo sapiens, UniProt P09917).
T1 sequence (P09917 whole entry): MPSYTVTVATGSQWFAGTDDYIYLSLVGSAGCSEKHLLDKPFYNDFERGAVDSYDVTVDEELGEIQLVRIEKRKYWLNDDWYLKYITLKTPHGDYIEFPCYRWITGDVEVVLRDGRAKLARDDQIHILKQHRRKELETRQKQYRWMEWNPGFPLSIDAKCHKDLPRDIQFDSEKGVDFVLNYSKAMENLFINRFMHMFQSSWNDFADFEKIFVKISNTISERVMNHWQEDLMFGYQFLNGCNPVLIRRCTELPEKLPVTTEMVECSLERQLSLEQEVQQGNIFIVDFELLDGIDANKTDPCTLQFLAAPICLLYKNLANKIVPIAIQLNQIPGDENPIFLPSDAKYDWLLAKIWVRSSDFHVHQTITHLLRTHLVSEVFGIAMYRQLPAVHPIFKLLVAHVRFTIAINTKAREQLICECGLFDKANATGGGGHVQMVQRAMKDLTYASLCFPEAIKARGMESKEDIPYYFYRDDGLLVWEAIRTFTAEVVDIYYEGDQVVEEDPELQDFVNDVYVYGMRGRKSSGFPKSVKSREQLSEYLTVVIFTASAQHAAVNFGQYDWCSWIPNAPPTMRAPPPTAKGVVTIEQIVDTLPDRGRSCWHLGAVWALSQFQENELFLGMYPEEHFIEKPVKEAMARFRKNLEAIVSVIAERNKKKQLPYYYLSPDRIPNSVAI
Nature of the data set: Inhibition of 5-LOX (unknown origin) using arachidonic acid as substrate after 5 mins by EIA. The method in brief:
(§1)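 Test compounds dissolved in DMSO at 0.01, 0.1, 1, 10 and 100 µM. Each was added to 5-LOX enzyme in assay buffer, and the reaction was started with arachidonic acid substrate. Plates were shaken 5 min, chromogen was added, shaken 5 min more, then read at 490 nm. Blanks were buffer plus AA; positive controls were enzyme plus AA. Run in duplicate, means with deviation <5% used. Percent inhibition was calculated from lipoxygenase activity; IC50 derived from the concentration series.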

For data set [2], the target named is T2, Polyunsaturated fatty acid 5-lipoxygenase (Homo sapiens) (UniProt P09917).
T2 sequence (whole entry): T1 sequence (P09917 whole entry)
Nature of the data set: Inhibition of 5-LOX (unknown origin) using arachidonic acid as substrate at 0.1 uM after 5 mins by EIA. An outline of the steps:
as §1

The test system of data set [3] is HeLa. As to the kind of experiment: Cytotoxicity against human HeLa cells assessed as cell viability at […] after 15 to 45 hrs by MTT assay. In kind it is cell-based. In general terms: Tetrazolium dyes change colour on reduction, which living cells bring about.
Data set [4] has as its target T2, Polyunsaturated fatty acid 5-lipoxygenase (Homo sapiens). Nature of the data set: Inhibition of 5-LOX (unknown origin) using arachidonic acid as substrate at 10 uM after 5 mins by EIA. An outline of the steps:
as §1

Data set [5] has as its target Phospholipase A2 (Homo sapiens) (UniProt P04054). As to the kind of experiment: Inhibition of PLA2 (unknown origin) by Ellman's method. On the technique in general: In Ellman's method for cholinesterases, released thiocholine reacts with DTNB.
In data set [6] the target is T3, Prostaglandin G/H synthase 2 (Homo sapiens) (UniProt P35354).
T3 sequence (whole entry): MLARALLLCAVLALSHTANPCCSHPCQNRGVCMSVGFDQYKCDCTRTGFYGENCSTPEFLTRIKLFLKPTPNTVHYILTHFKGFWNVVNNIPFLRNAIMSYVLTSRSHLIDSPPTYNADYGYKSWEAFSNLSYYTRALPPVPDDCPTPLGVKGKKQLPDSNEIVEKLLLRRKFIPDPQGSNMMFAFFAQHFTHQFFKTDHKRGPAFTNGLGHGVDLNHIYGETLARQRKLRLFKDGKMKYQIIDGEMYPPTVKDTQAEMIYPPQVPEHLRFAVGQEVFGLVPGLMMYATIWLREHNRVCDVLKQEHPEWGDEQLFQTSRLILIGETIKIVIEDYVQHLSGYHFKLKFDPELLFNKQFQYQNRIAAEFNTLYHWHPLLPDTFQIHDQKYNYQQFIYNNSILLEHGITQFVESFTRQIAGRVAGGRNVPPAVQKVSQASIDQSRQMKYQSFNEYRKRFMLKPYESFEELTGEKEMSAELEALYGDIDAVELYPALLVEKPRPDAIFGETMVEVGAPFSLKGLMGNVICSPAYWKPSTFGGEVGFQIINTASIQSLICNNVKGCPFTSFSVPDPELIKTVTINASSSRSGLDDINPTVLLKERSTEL
Nature of the data set: Inhibition of COX2 (unknown origin) by EIA.

In data set [7] the target is Prostaglandin G/H synthase 1 (Homo sapiens) (UniProt P23219). Nature of the data set: Inhibition of COX1 (unknown origin) by EIA.
The target in data set [8] is T2, Polyunsaturated fatty acid 5-lipoxygenase (Homo sapiens). Nature of the data set: Inhibition of 5-LOX (unknown origin) using arachidonic acid as substrate at 0.01 uM after 5 mins by EIA. The method in brief:
as §1

The target of data set [9] is T1, Polyunsaturated fatty acid 5-lipoxygenase. Nature of the data set: Inhibition of 5-LOX (unknown origin) using arachidonic acid as substrate after 5 mins by EIA in presence of pig liver esterase. An outline of the steps: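 Same 5-LOX colorimetric immunoassay kit procedure (compounds at 0.01–100 µM in DMSO, AA substrate, chromogen, 490 nm, duplicates). Ester compounds were first treated with pig liver esterase, extracted per a reported procedure, before addition to the 5-LOX enzyme.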

For data set [10], the target named is T2, Polyunsaturated fatty acid 5-lipoxygenase (Homo sapiens). As to the kind of experiment: Inhibition of 5-LOX (unknown origin) using arachidonic acid as substrate at 100 uM after 5 mins by EIA. An outline of the steps:
as §1

Data set [11] has as its target T1, Polyunsaturated fatty acid 5-lipoxygenase. As to the kind of experiment: (§2) Inhibition of 5-LOX (unknown origin) by UV-Vis spectrophotometry. An outline of the steps: (§3)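 UV–visible spectral titration of the compounds with 5-LOX. Association constant Ka was obtained from 1/(Af−Aobs) = 1/(Af−Afc) + 1/(Ka[Af−Afc][L]). Ki was calculated as IC50/(1+[L]/Kd) using IC50 values from the enzyme immunoassay.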

Data set [12] has as its target T2, Polyunsaturated fatty acid 5-lipoxygenase (Homo sapiens). Described as §2. An outline of the steps: as §3
The target is the same in data set [13]. As to the kind of experiment: Inhibition of 5-LOX (unknown origin) using arachidonic acid as substrate at 1 uM after 5 mins by EIA. An outline of the steps:
as §1

Data set [14] in a line: Octanol-water partition coefficient, log P of the compound. The class given is physicochemical.

Phospholipase A2 (Homo sapiens), sequence (P04054 23-148 limits assumed): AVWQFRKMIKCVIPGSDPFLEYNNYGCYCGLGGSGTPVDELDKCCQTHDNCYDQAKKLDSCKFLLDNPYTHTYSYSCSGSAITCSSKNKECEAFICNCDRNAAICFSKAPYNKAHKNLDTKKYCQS
Prostaglandin G/H synthase 1 (Homo sapiens), sequence (P23219 whole entry): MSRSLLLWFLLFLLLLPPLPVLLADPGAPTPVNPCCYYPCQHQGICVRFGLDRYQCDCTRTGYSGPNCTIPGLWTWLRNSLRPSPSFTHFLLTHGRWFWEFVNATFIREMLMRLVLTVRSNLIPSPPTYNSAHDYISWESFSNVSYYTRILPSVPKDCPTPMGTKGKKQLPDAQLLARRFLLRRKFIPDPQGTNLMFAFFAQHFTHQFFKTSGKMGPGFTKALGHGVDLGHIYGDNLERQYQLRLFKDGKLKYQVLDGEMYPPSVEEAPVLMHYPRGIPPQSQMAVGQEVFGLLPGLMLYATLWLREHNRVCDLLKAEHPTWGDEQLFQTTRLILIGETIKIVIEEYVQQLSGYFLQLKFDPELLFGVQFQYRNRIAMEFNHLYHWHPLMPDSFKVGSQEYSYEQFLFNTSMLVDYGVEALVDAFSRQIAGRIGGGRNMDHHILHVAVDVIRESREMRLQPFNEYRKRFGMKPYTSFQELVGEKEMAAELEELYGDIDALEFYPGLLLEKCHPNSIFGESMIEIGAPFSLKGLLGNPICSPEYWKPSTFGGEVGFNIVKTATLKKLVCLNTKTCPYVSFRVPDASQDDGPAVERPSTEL

In general, IC50 refers to the concentration needed to halve the response being measured. The inhibition is the drop in the measured response relative to a control, in per cent. In general, Ki refers to the dissociation constant of the complex between target and ligand, obtained from inhibition or displacement. The low end stands for a stronger hold on the target, the high end for a looser hold on the target. Usually logP stands for the decadic logarithm of the partition coefficient of the neutral form, usually between octanol and water. In the case of `COC(=O)CNC(=O)C(=O)c1cn(S(=O)(=O)c2ccc(C)cc2)c2ccccc12`, the IC50 in [1] stood at 9.7 nM; in [9] it was 8 nM. For the same compound, the inhibition in data set [2] was 51.5%; in data set [4], 85%; in data set [8], 50%; in data set [10], 98%; in data set [13], 67.7%. The Activity result in [3] is reported as “Non-toxic”. In addition, the inhibition result in data set [5], in [6] and in data set [7] was “inactive” in each case. In data set [11], this compound registered a Ki of 9.5 nM. In [12], this compound had a Ka of 2.32 ×10⁶ /M. The compound also returned a logP in data set [14] of 2.21.
`COC(=O)[C@@H](Cc1cnc[nH]1)NC(=O)C(=O)c1cn(S(=O)(=O)c2ccc(C)cc2)c2ccccc12`: the IC50 in data set [1] was found to be 4330 nM; in data set [9], 2980 nM. In addition, the inhibition in [2] was determined as 40.5%; in data set [4], 58.2%; in data set [8], 30%; in data set [10], 63.8%; in data set [13], 45.3%. The inhibition result in data set [5], in [6] and in data set [7] was “inactive” each time. The compound further displayed a Ki in [11] of 4160 nM. Moreover, the Ka in data set [12] came to 1.01 ×10⁴ /M. This compound returned a logP in [14] of 1.98.
Regarding `Cc1ccc(S(=O)(=O)n2cc(C(=O)C(=O)NCC(=O)O)c3ccccc32)cc1`, in data set [1], the IC50 was found to be 8.6 nM. Also, the inhibition in data set [2] was 63.5%; in [4], 91.2%; in data set [8] it was 57.4%; in data set [10], 97.5%; in data set [13], 78.4%. The Activity entry in data set [3] is given as “Non-toxic”. In addition, the inhibition entry in data set [5], in [6] and in data set [7] was “inactive” each time. For the same compound, the Ki in data set [11] amounted to 8.4 nM. The compound also gave a Ka in data set [12] of 2.07 ×10⁶ /M.
